Values after ≈ are worked out from the molar mass of the structure shown.
How the values were obtained:
Oryctolagus cuniculus = organism: Oryctolagus cuniculus; assay: Minimum cytotoxic concentration required to cause a microscopically detectable alteration of normal cell morphology and show antiviral activity in primary rabbit kidney (PRK) cells; type: functional
Nucleic Acid [1] = assay: Association constant against the polynucleotide poly (dA-dT).; type: nucleic-acid assay
Summary of the method: (§1)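 Competition with ethidium bromide binding at 25 °C in 0.01 M cacodylate buffer, pH 7.0, with 1.26 μM ethidium bromide and 1 μM polynucleotide. Bound ethidium is estimated from its fluorescence increase (V = 34 for poly(dA-dT), 25 for poly(dG-dC)). IC50 for 50% ethidium displacement comes from a fitted competition sigmoid. Kapp is calculated from IC50 assuming a binding size of four base pairs.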

Nucleic Acid [2] = assay: Association constant against polynucleotide poly (dG-dC); type: nucleic-acid assay; summary of the method: as §1
L1210 = assay: Dose required to inhibit Murine leukemia (L1210) cell proliferation by 50%; type: functional; details: Mus musculus, read-out: CD50 (the source's name)
HeLa [3] = assay: Minimum inhibitory concentration required to reduce vesicular stomatitis virus induced cytopathogenicity by 50% in HeLa cells; type: functional; details: Homo sapiens
Vero [4] = assay: Minimum cytotoxic concentration required to cause a microscopically detectable alteration of normal cell morphology and show antiviral activity in african green monkey (Vero B) cells; type: functional; details: Chlorocebus sabaeus
[5] = Dose required to inhibit Human T-Lymphoblast (Molt/4F) cell proliferation by 50%; type: functional; details: read-out: CD50 (the source's name)
Raji = assay: Dose required to inhibit Human B-Lymphoblast (Raji) cell proliferation by 50%; type: functional; details: read-out: CD50 (the source's name)
HeLa [6] = assay: Minimum inhibitory concentration required to reduce polio virus -1 induced cytopathogenicity by 50% in HeLa cells; type: functional; details: Homo sapiens
HeLa [7] = assay: Minimum cytotoxic concentration required to cause a microscopically detectable alteration of normal cell morphology and show antiviral activity in HeLa cells; type: functional; details: Homo sapiens
Summary of the method: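 HeLa cell cultures exposed to compound for the same duration as the antiviral assay, then examined microscopically. The minimum cytotoxic concentration is the lowest level causing detectable alteration of normal cell morphology. Values are in μg/mL.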

Sindbis virus = assay: Minimum inhibitory concentration required to reduce Sindbis virus induced cytopathogenicity by 50% in african green monkey (VeroB) cells; type: functional
Summary of the method: (§2)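 Cell cultures (PRK, HeLa or Vero B) are infected at 100 × CCID50. Cytopathogenicity is recorded once it reaches completion in the untreated virus-infected controls. The minimum inhibitory concentration is given in μg/mL.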

Vero [8] = assay: Minimum inhibitory concentration required to reduce Coxsackie virus B4 induced cytopathogenicity by 50% in african green monkey (VeroB) cells; type: functional, Coxsackievirus B4; details: Chlorocebus sabaeus; summary of the method: as §2
Semliki Forest virus = assay: Minimum inhibitory concentration required to reduce semliki forest virus induced cytopathogenicity by 50% in african green monkey (VeroB) cells; type: functional; summary of the method: as §2
[9] = test system: Vesicular stomatitis virus; assay: (§3) Minimum inhibitory concentration required to reduce vesicular stomatitis virus induced cytopathogenicity by 50% in primary rabbit kidney cells (PRK); type: functional
Human alphaherpesvirus 2 = assay: Minimum inhibitory concentration required to reduce herpes simplex virus-2(G) induced cytopathogenicity by 50% in primary rabbit kidney cells (PRK); type: functional; summary of the method: as §2
[10] = test system: Mammalian orthoreovirus 1; assay: Minimum inhibitory concentration required to reduce reovirus-1 induced cytopathogenicity by 50% in african green monkey (VeroB)cells; type: functional; summary of the method: as §2
HeLa [11] = assay: Minimum inhibitory concentration required to reduce Coxsackie virus B4 induced cytopathogenicity by 50% in HeLa cells; type: functional; details: Homo sapiens; summary of the method: as §2
Human alphaherpesvirus 1 = assay: Minimum inhibitory concentration required to reduce herpes simplex virus-1 (KOS) induced cytopathogenicity by 50% in primary rabbit kidney cells(PRK); type: functional; summary of the method: as §2
Vero [12] = assay: Minimum inhibitory concentration required to reduce parainfluenza virus-3 induced cytopathogenicity by 50% in african green monkey (VeroB) cells; type: functional, Human respirovirus 3; details: Chlorocebus sabaeus; summary of the method: as §2
FM3A = assay: In vitro inhibition of FM3A (murine mammary carcinoma) cell proliferation.; type: functional; details: Mus musculus, read-out: CD50 (the source's name)
Nucleic Acid [13] = assay: Ratio of association constant of poly (dA-dT) and poly (dG-dC); type: nucleic-acid assay
Summary of the method: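 Kapp for poly(dA-dT) and for poly(dG-dC) is each determined by ethidium bromide competition in 0.01 M cacodylate, pH 7.0, 25 °C, with 1.26 μM ethidium and 1 μM polynucleotide. IC50 comes from a fitted competition sigmoid and is converted to Kapp assuming a four-base-pair binding size. The ratio is taken between the two polynucleotides.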

[14] = Minimum inhibitory concentration required to reduce herpes simplex virus-2 (G)induced cytopathogenicity by 50% in primary rabbit kidney cells (PRK); type: functional; details: Oryctolagus cuniculus
[15] = as §3; type: functional; details: Oryctolagus cuniculus
[16] = Minimum inhibitory concentration required to reduce herpes simplex virus-1 (KOS)induced cytopathogenicity by 50% in primary rabbit kidney cells (PRK); type: functional; details: Oryctolagus cuniculus

Compound	MCC (Oryctolagus cuniculus)	K app (Nucleic Acid [1])	K app (Nucleic Acid [2])	CC50 (L1210)	MIC (HeLa [3])	MCC (Vero [4])	CC50 [5]	CC50 (Raji)	MCC (HeLa [7])	MIC (Sindbis virus)	MIC (Vero [8])	MIC (Semliki Forest virus)	MIC [9]	MIC (Human alphaherpesvirus 2)	MIC [10]	MIC (HeLa [11])	MIC (Human alphaherpesvirus 1)	MIC (Vero [12])	CC50 (FM3A)	Ratio (Nucleic Acid [13])	also measured
Cn1cc([N+](=O)[O-])cc1C(=O)NCCC#N	>400 µg/mL	< 100 M⁻¹	< 100 M⁻¹	> 50 µg/mL	> 400 µg/mL	> 400 µg/mL	> 50 µg/mL	> 50 µg/mL	> 400 µg/mL	> 100 µg/mL	> 100 µg/mL	> 100 µg/mL	> 400 µg/mL	> 200 µg/mL	> 200 µg/mL	150 µg/mL (≈ 675 µM)	> 400 µg/mL	> 400 µg/mL	–	–	MIC (HeLa [6]): > 400 µg/mL
C[C@H](NC(=O)[C@H](C)NC(=O)[C@H](C)NC(=O)c1cc(NC(=O)c2cc(NC(=O)CNC(=N)N)cn2C)cn1C)C(=O)O	>400 µg/mL	< 100 M⁻¹	5000 M⁻¹	> 100 µg/mL	–	> 400 µg/mL	> 100 µg/mL	> 100 µg/mL	> 400 µg/mL	> 400 µg/mL	> 400 µg/mL	> 400 µg/mL	> 400 µg/mL	> 400 µg/mL	> 200 µg/mL	> 400 µg/mL	> 400 µg/mL	> 400 µg/mL	> 100 µg/mL	< 0.02	–
CC(NC(=O)c1cc(NC(=O)c2cc([N+](=O)[O-])cn2C)cn1C)C(=O)OC(C)(C)C (configuration not stated)	>100 µg/mL	200 M⁻¹	400 M⁻¹	37.8 µg/mL (≈ 90.1 µM)	–	> 100 µg/mL	26.6 µg/mL (≈ 63.4 µM)	33.8 µg/mL (≈ 80.6 µM)	> 100 µg/mL	> 40 µg/mL	20 µg/mL (≈ 47.7 µM)	> 40 µg/mL	> 40 µg/mL	> 40 µg/mL	> 40 µg/mL	> 100 µg/mL	> 40 µg/mL	20 µg/mL (≈ 47.7 µM)	27.7 µg/mL (≈ 66 µM)	0.5	MIC (HeLa [6]): > 40 µg/mL
CC(NC(=O)c1cc(NC(=O)c2cc(NC(=O)CNC(=N)N)cn2C)cn1C)C(=O)OC(C)(C)C (configuration not stated)	>400 µg/mL	8700 M⁻¹	10000 M⁻¹	> 100 µg/mL	–	> 400 µg/mL	> 100 µg/mL	> 100 µg/mL	> 400 µg/mL	> 400 µg/mL	> 400 µg/mL	> 400 µg/mL	> 400 µg/mL	> 400 µg/mL	> 400 µg/mL	> 400 µg/mL	> 400 µg/mL	> 400 µg/mL	> 100 µg/mL	0.87	–
C[C@H](NC(=O)c1cc(NC(=O)c2cc(NC(=O)CNC(=N)N)cn2C)cn1C)C(=O)N[C@@H](C)C(=O)N[C@@H](C)C(=O)OC(C)(C)C	400 µg/mL	20000 M⁻¹	3300 M⁻¹	> 100 µg/mL	–	> 400 µg/mL	> 100 µg/mL	> 100 µg/mL	> 400 µg/mL	> 400 µg/mL	> 200 µg/mL	> 400 µg/mL	> 200 µg/mL	> 100 µg/mL	> 200 µg/mL	> 400 µg/mL	> 100 µg/mL	> 400 µg/mL	> 100 µg/mL	6.06	–
CC(NC(=O)c1cc(NC(=O)c2cc([N+](=O)[O-])cn2C)cn1C)C(=O)NC(C)C(=O)OC(C)(C)C (configuration not stated)	>400 µg/mL	650 M⁻¹	20000 M⁻¹	28.8 µg/mL (≈ 58.7 µM)	–	> 200 µg/mL	29 µg/mL (≈ 59.1 µM)	33 µg/mL (≈ 67.3 µM)	> 400 µg/mL	> 100 µg/mL	> 200 µg/mL	> 200 µg/mL	> 100 µg/mL	> 200 µg/mL	> 200 µg/mL	> 200 µg/mL	> 100 µg/mL	> 200 µg/mL	27.2 µg/mL (≈ 55.5 µM)	0.033	–
Cn1c(C(=O)O)ccc1[N+](=O)[O-]	>400 µg/mL	–	–	> 50 µg/mL	> 200 µg/mL	> 400 µg/mL	> 50 µg/mL	> 50 µg/mL	> 400 µg/mL	> 100 µg/mL	> 100 µg/mL	> 200 µg/mL	> 400 µg/mL	> 400 µg/mL	> 100 µg/mL	70 µg/mL (≈ 411 µM)	> 400 µg/mL	> 200 µg/mL	–	–	MIC (HeLa [6]): > 400 µg/mL
CC(NC(=O)C(C)NC(=O)c1cc(NC(=O)c2cc(NC(=O)CNC(=N)N)cn2C)cn1C)C(=O)O (configuration not stated)	>400 µg/mL	1200 M⁻¹	1200 M⁻¹	> 100 µg/mL	–	> 400 µg/mL	> 100 µg/mL	> 100 µg/mL	> 400 µg/mL	> 400 µg/mL	> 400 µg/mL	> 400 µg/mL	> 400 µg/mL	> 400 µg/mL	> 200 µg/mL	> 400 µg/mL	> 400 µg/mL	> 400 µg/mL	> 100 µg/mL	1	–
Nc1nccc2c1ncn2[C@@H]1C[C@H](CO)[C@@H](O)[C@H]1O [3-DEAZAARISTEROMYCIN A]	>400 µg/mL	–	–	–	2 µg/mL (≈ 7.57 µM)	> 400 µg/mL	–	–	> 400 µg/mL	> 400 µg/mL	70 µg/mL (≈ 265 µM)	> 400 µg/mL	–	–	0.2 µg/mL (≈ 0.757 µM)	> 400 µg/mL	–	0.4 µg/mL (≈ 1.51 µM)	–	–	MIC [14]: > 400 µg/mL; MIC [15]: 2 µg/mL (≈ 7.57 µM); MIC [16]: > 400 µg/mL
Nc1ncnc2c1ncn2C[C@H](O)CO [(S)-DHPA]	>400 µg/mL	–	–	–	20 µg/mL (≈ 95.6 µM)	> 400 µg/mL	–	–	> 400 µg/mL	> 400 µg/mL	200 µg/mL (≈ 956 µM)	> 400 µg/mL	70 µg/mL (≈ 335 µM)	> 400 µg/mL	20 µg/mL (≈ 95.6 µM)	> 400 µg/mL	> 400 µg/mL	7 µg/mL (≈ 33.5 µM)	–	–	–
